Experimental data taken from ChEMBL document CHEMBL4406821, “Novel dual inhibitors targeting CDK4 and VEGFR2 synergistically suppressed cancer progression and angiogenesis” (Eur J Med Chem, 2019).
The source made the active and inactive calls. The rule behind the calls is not given here.

What was measured:
[1] = molecular target: CDK4/Cyclin D3 (Homo sapiens) (UniProt P11802+P30281); assay: Inhibition of recombinant full length human CDK4/Cyclin D3 using Rb-fragmen as substrate at 1 uM incubated for 40 mins by [gamma-33P]-ATP based radiometric assay relative to control; type: protein-complex assay
Outline: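 Kinase panel profiling at 1 μM performed by Eurofins KinaseProfiler; percent inhibition reported as mean of two independent experiments.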

HeLa [2] = assay: Antiproliferative activity against human HeLa cells assessed as reduction in cell viability measured after 72 hrs by CCK8 assay; type: functional, cell-based
Outline: (§1)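 Cells were seeded at 3×10³ cells/well and exposed to a range of concentrations or vehicle for 72 h. Viability was read by CCK-8 at 450 nm, with DMSO as blank and five replicates per sample. IC50 was calculated from the dose-response.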

T47D [3] = assay: Antiproliferative activity against human T47D cells assessed as reduction in cell viability measured after 72 hrs by CCK8 assay; type: functional, cell-based; outline: as §1
SiHa [4] = assay: Antiproliferative activity against human SiHa cells assessed as reduction in cell viability measured after 72 hrs by CCK8 assay; type: functional, cell-based; outline: as §1
MDA-MB-231 [5] = assay: Antiproliferative activity against human MDA-MB-231 cells assessed as reduction in cell viability measured after 72 hrs by CCK8 assay; type: functional, cell-based; conditions: MDA-MB-231, 72 h; outline: as §1
HUVEC [6] = assay: Antiproliferative activity against HUVEC cells assessed as reduction in cell viability measured after 72 hrs by CCK8 assay; type: functional, cell-based; conditions: Homo sapiens; outline: as §1
MDA-MB-231 [7] = assay: Induction of cell cycle arrest in human MDA-MB-231 cells assessed as accumulation in G0/G1 phase at 40 nM incubated for 36 hrs by propidium iodide staining based flow cytometry; type: functional
Outline: (§2)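 Cells were treated with graded concentrations for 36 h, then fixed overnight in 70% ice-cold ethanol at 4°C and resuspended in PBS. Staining used 50 µg/ml PI plus 5 µg/ml RNase at 37°C for 30 min. DNA content was analysed by FACS to give G0/G1, S and G2/M fractions.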

T47D [8] = assay: Induction of cell cycle arrest in human T47D cells assessed as accumulation in G0/G1 phase at 40 nM incubated for 36 hrs by propidium iodide staining based flow cytometry; type: functional; outline: as §2
SiHa [9] = assay: Induction of cell cycle arrest in human SiHa cells assessed as accumulation in G0/G1 phase at 80 nM incubated for 36 hrs by propidium iodide staining based flow cytometry; type: functional; outline: as §2
HeLa [10] = assay: Induction of cell cycle arrest in human HeLa cells assessed as accumulation in G0/G1 phase at 80 nM incubated for 36 hrs by propidium iodide staining based flow cytometry; type: functional; outline: as §2
MDA-MB-231 [11] = assay: Induction of apoptosis in human MDA-MB-231 cells assessed as decrease in Bcl2 expression at 40 nM incubated for 48 hrs by Western blot analysis; type: functional, cell-based
Outline: (§3)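 Cells were treated for 48 h, washed three times with PBS, and lysed in RIPA buffer. Immunoblots used anti-Rb, anti-phospho-Rb, anti-Ki67 and anti-Bcl-2 (each 1:1000), with β-actin as loading control.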

T47D [12] = assay: Induction of apoptosis in human T47D cells assessed as decrease in Bcl2 expression at 40 nM incubated for 48 hrs by Western blot analysis; type: functional, cell-based
Outline: (§4)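 Cancer cells were exposed to graded concentrations for 48 h, washed three times in PBS and lysed in RIPA buffer. Immunoblots were probed with anti-Rb, anti-phospho-Rb, anti-Ki67 and anti-Bcl-2, each at 1:1000. β-actin served as loading control.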

SiHa [13] = assay: Antitumor activity against human SiHa cells xenografted in NOD/SCID BALB/c mouse assessed as reduction in Ki67 expression at 40 mg/kg, po measured after 21 days by hematoxylin and eosin staining based immunohistochemistry; type: functional, organism-based
Outline: (§5)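 Female NOD/SCID Balb/c mice, 6–8 weeks old, received 2×10^6 SiHa cells subcutaneously in the right flank. Once tumors reached 100 mm³, mice were randomized, 5 per group, and gavaged once daily for 21 days. Formalin-fixed, paraffin-embedded tumor sections were stained with Ki67 or CD31 antibody (1:100, 4 °C overnight), then biotin secondary and ABC-peroxidase/DAB, with hematoxylin counterstain.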

[14] = Toxicity in NOD/SCID BALB/c mouse xenografted with human SiHa cells assessed as body weight at 40 mg/kg, po administered for 21 days; type: organism-based; conditions: in vivo, 504 h
Outline: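 Female NOD/SCID Balb/c mice, 6–8 weeks, implanted subcutaneously in right flank with 2×10^6 SiHa cells in 100 µL medium. At 100 mm³ tumors, randomized (5 mice/group) to daily oral gavage. Body weight monitored every 3 days; study ended day 21.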

HUVEC [15] = assay: Antiproliferative activity against HUVEC cells assessed as reduction in cell viability at 40 nM measured upto 72 hrs by CCK8 assay; type: functional, cell-based; conditions: Homo sapiens
Outline: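 HUVECs, 3×10³ cells/well, kept in 1640 medium with 10% FBS at 37°C and 5% CO₂. Cells were treated at 20 or 40 nM or vehicle, and viability was read by CCK-8 (absorbance 450 nm) at 0, 12, 24, 36, 48, 60 and 72 h. Five replicates per sample.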

HeLa [16] = assay: Antiproliferative activity against human HeLa cells assessed as reduction in cell viability at 80 nM incubated for 48 hrs by EdU staining based laser scanning confocal microscopy; type: functional
Outline: (§6)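 Cells, 5×10^4, were seeded in 24-well plates and treated for 48 h. They were then labeled using an EdU Apollo 488 imaging kit with Hoechst 33342 nuclear stain and imaged by laser scanning confocal microscopy. Percent EdU-positive cells = EdU-positive/Hoechst-stained × 100%.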

MDA-MB-231 [17] = assay: Inhibition of colony formation in human MDA-MB-231 cells at 40 nM incubated for 5 days by crystal violet staining based light microscopy; type: functional, cell-based
Outline: (§7)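 4 × 10^3 cells per well were cultured with graded concentrations for 5 days. Cells were then fixed with 20% methanol, stained with 0.5% crystal violet and photographed by light microscopy.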

T47D [18] = assay: Inhibition of colony formation in human T47D cells at 40 nM incubated for 5 days by crystal violet staining based light microscopy; type: functional, cell-based
Outline: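 MDA-MB-231, T-47D, SiHa and HeLa cells seeded at 4×10^3/well and cultured with varying concentrations of drug or vehicle for 5 days. Fixed in 20% methanol, stained with 0.5% crystal violet, photographed under light microscopy. DMEM (T-47D) with 10% FBS, 37°C, 5% CO2.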

SiHa [19] = assay: Inhibition of colony formation in human SiHa cells at 80 nM incubated for 5 days by crystal violet staining based light microscopy; type: functional, cell-based; outline: as §7
HeLa [20] = assay: Inhibition of colony formation in human HeLa cells at 80 nM incubated for 5 days by crystal violet staining based light microscopy; type: functional, cell-based; outline: as §7
T47D [21] = assay: Antiproliferative activity against human T47D cells assessed as reduction in cell viability at 40 nM incubated for 48 hrs by EdU staining based laser scanning confocal microscopy; type: functional; outline: as §6
SiHa [22] = assay: Antiproliferative activity against human SiHa cells assessed as reduction in cell viability at 80 nM incubated for 48 hrs by EdU staining based laser scanning confocal microscopy; type: functional; outline: as §6
MDA-MB-231 [23] = assay: Antiproliferative activity against human MDA-MB-231 cells at 40 nM assessed as reduction in cell viability incubated for 48 hrs by EdU staining based laser scanning confocal microscopy; type: functional; outline: as §6
MDA-MB-231 [24] = assay: Induction of apoptosis in human MDA-MB-231 cells at 40 nM incubated for 48 hrs by annexin V FITC and propidium iodide staining based flow cytometry; type: functional, cell-based
Outline: (§8)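 Annexin V-FITC/PI double staining with flow-cytometric readout. MDA-MB-231, T-47D, SiHa and HeLa cells were treated with graded concentrations for 48 h. MDA-MB-231 and T-47D were grown in DMEM and SiHa in 1640 medium, each with 10% FBS and 1% penicillin/streptomycin at 37°C under 5% CO2. Early- and late-stage apoptotic fractions were scored.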

T47D [25] = assay: Induction of apoptosis in human T47D cells at 40 nM incubated for 48 hrs by annexin V FITC and propidium iodide staining based flow cytometry; type: functional, cell-based; outline: as §8
SiHa [26] = assay: Induction of apoptosis in human SiHa cells at 40 nM incubated for 48 hrs by annexin V FITC and propidium iodide staining based flow cytometry; type: functional, cell-based; outline: as §8
HeLa [27] = assay: Induction of apoptosis in human HeLa cells at 40 nM incubated for 48 hrs by annexin V FITC and propidium iodide staining based flow cytometry; type: functional, cell-based
Outline: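 Cells were treated for 48 h, stained with FITC Annexin V and PI, and analyzed by flow cytometry to count early and late apoptotic cells.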

SiHa [28] = assay: Induction of apoptosis in human SiHa cells assessed as decrease in Bcl2 expression at 80 nM incubated for 48 hrs by Western blot analysis; type: functional, cell-based; outline: as §4
HeLa [29] = assay: Induction of apoptosis in human HeLa cells assessed as decrease in Bcl2 expression at 80 nM incubated for 48 hrs by Western blot analysis; type: functional, cell-based; outline: as §3
SiHa [30] = assay: Antitumor activity against human SiHa cells xenografted in NOD/SCID BALB/c mouse assessed as tumor growth inhibition at 40 mg/kg, po administered for 21 days; type: functional, organism-based
SiHa [31] = assay: Antiangiogenic activity against human SiHa cells xenografted in NOD/SCID BALB/c mouse assessed as reduction in CD31 expression at 40 mg/kg, po measured after 21 days by hematoxylin and eosin staining based immunohistochemistry; type: functional, organism-based; outline: as §5

For `CCN1CCN(Cc2ccc(Nc3ncc(F)c(-c4cc(F)c5nc(C)n(C(C)C)c5c4)n3)nc2)CC1` [ABEMACICLIB], the inhibition [1] was 99%, the IC50 (HeLa [2]) was 0.768 µM and the IC50 (T47D [3]) was 0.145 µM. It also gave an IC50 (SiHa [4]) of 0.861 µM, an IC50 (MDA-MB-231 [5]) of 0.062 µM and an IC50 (HUVEC [6]) of 0.403 µM. For the same molecule, the Activity (MDA-MB-231 [7]) was “Active”, the Activity (T47D [8]) was “Active” and the Activity (SiHa [9]) was “Active”. The Activity (HeLa [10]) was “Active”, the Activity (MDA-MB-231 [11]) was “Active” and the Activity (T47D [12]) was “Active”. The inhibition (SiHa [13]) was “Active”, the Activity [14] was “Non-Toxic” and the inhibition (HUVEC [15]) was “Active”. The inhibition (HeLa [16]) was “Active”, the inhibition (MDA-MB-231 [17]) was “Active” and the inhibition (T47D [18]) was “Active”. The inhibition (SiHa [19]) was “Active”, the inhibition (HeLa [20]) was “Active” and the inhibition (T47D [21]) was “Active”. For the same molecule, the inhibition (SiHa [22]) was “Active”, the inhibition (MDA-MB-231 [23]) was “Active” and the Activity (MDA-MB-231 [24]) was “Active”. For the same molecule, the Activity (T47D [25]) was “Active”, the Activity (SiHa [26]) was “Active” and the Activity (HeLa [27]) was “Active”. For the same molecule, the Activity (SiHa [28]) was “Active”, the Activity (HeLa [29]) was “Active” and the TGI (SiHa [30]) was “Active”. For the same molecule, the inhibition (SiHa [31]) was “Active”.
